Data set [1] addresses Aβ. The settings on record: cited from earlier work.
Data set [2] is described as follows: Biodistribution study and non-compartmental pharmacokinetics. It counts as in vivo, Balb/C mice. The settings on record: i.v. The method in brief: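 Thirty healthy male Balb/C mice (10-12 weeks, 28.5±2.0 g) in 6 groups of 5 received 20-40 MBq i.v. via lateral tail vein. Blood was collected and mice were killed at 5, 15, 30, 45, 70 and 180 min. Organs were removed, washed with saline, dried and weighed, and radioactivity was well-counted. Plasma PK parameters came from non-compartmental analysis, reported as mean and standard deviation.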

The subject of data set [3] is APPSwe/PS1dE9 mice. The experiment in a line: PET/CT imaging, transgenic mice. The format is in vivo. Particulars: static PET at 30 min, n=3, no statistical significance. The method in brief: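 Male APPSwe/PS1dE9 transgenic mice (aged 12 months) and male C57BL/6 controls (aged 13 months) under isoflurane received 30-37 MBq i.v. via tail vein. PET/CT images were fused with a brain-template atlas to give regional values. In static images, regional SUV was normalised to brain stem (n=3). Transgenic and control regions were compared by Student's t-test, α=0.05.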

Data set [4] in a line: Protein binding assay. The settings on record: human plasma, gel filtration. It counts as in vitro ADME. The method in brief: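 Human plasma (1 mL) with 100 μL radiotracer was incubated at 37 °C for 120 min. At 30, 60 and 120 min, 50 μL was applied to pre-spun G-50 size-exclusion spin columns, left 2 min, and centrifuged 2 min at 3300 rpm, 4 °C. Column (free) and eluate (bound) activity were gamma-counted. The blank used 0.1 M phosphate buffer instead of plasma, at 120 min.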
(In gel filtration, larger molecules generally elute earlier.)

Data set [5] deals with C57BL/6 mice. Briefly: PET/CT imaging, control healthy mice. The format is in vivo. Particulars: wild-type mice, i.v. The method in brief: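 Male C57BL/6 controls (aged 13 months), anaesthetised with 4-5% isoflurane (1-2% maintenance), received 30-37 MBq via lateral tail vein. Dynamic PET ran 120 min, framed 10x2 min, 5x5 min and 5x15 min, with CT at 45 kVp for anatomy. Decay-corrected PET was fused with CT and an MRI mouse brain template holding predefined brain regions of interest.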

Data set [6] can be described thus: Stability in plasma. It counts as in vitro ADME, human. Particulars: 2 h incubation at 37 °C.
In data set [7] the target is Aβ plaques (Homo sapiens, UniProt P05067). The experiment in a line: In vitro binding assays with Aβ plaques. More on the design: species or system 3xTg-AD mice.
Sequence of Aβ plaques (P05067 672-713): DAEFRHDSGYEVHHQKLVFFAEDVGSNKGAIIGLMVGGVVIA
The nature of data set [8]: Stability in the final formulation. It counts as physicochemical. The settings on record: 6 h, room temperature. The method in brief: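 Three samples of the formulated tracer, a filtered ethanol/saline formulation with phosphate and Tween 80, were held at room temperature. Each was analysed at 0, 1, 2, 3, 4, 5 and 6 h by radio-HPLC on C18 with MeCN:H2O 75:25 at 1 mL/min, using UV 215 nm and gamma detectors. Radiochemical purity was taken as the tracer peak area relative to total radioactivity.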

Data set [9] in a line: Lipophilicity, n-octanol/phosphate buffer partition coefficient. The format is physicochemical. Particulars: n-octanol/phosphate buffer 0.1 mol/L, pH 7.4; mean of two batches in triplicate.
For data set [10] the following is noted: cited from earlier work.
[11] abbreviates: plasma of healthy Balb/C male mice, NCA.
Setting [12] is: brain serial sections of 3xTg-AD mice.

In general, Kd refers to the free concentration of one partner at which half of the binding sites on the other are occupied at equilibrium, for simple one-to-one binding. As usually defined, the Vss is a proportionality between amount in the body and measured concentration, not a real space. As a reminder, the Log P is a log measure of how a compound divides between an organic and an aqueous phase.

Each structure is given as a SMILES string. Where two headings read alike, the source gives them in different places.

As to `CNc1ccc(/C=C/c2ccc(OCCOCCOCCF)nc2)cc1` [[^18F]Florbetapir, AV-45], in [1] (AD brain homogenates ref 62), the Kd is 3.72 nM.

For the compound `COc1ccc2cc(CCC[18F])ccc2c1` [[^18F]Amylovis, 2-(3-[^18F]fluoropropyl)-6-methoxynaphthalene], in [2] (healthy Balb/C mice), the bone uptake entry is “relatively high bone uptake”; the “uptake in kidneys and liver” value is given as “high uptake values”. Further, the “brain uptake (washout/clearance)” value in data set [2] (healthy Balb/C mice, 60 min) came out at 0.11±0.03 %ID/g. Moreover, in data set [2] (setting [11]), the “T1/2 (plasma)” value amounted to 37 ± 10 min, the Vss turned out to be 10.3 ± 2.9 mL and the Vss/kg stood at 0.372 ± 0.11 L/kg. Besides, the “uptake in cortex, transgenic vs control healthy mice (SUVr to brain stem)” value in [3] is listed as “slightly incremented uptake”. Besides, in data set [4], the “plasma protein binding (PPB)” value is given as “high PPB percentage”. For the same compound, the “time of maximum activity in brain (dynamic PET)” value in [5] was found to be 2 min. Moreover, in data set [6], the “stability in fresh human plasma” value is on record as “not degraded”. Binding in [7] was characterised by a dissociation constant (Kd) of 0.16 nM. In [7] (setting [12]), the Bmax was determined as 119.4 nM, the “fold higher BP than [^11C]PIB” value came to 3 folds and the “fold higher affinity for Aβ plaques compared with [^11C]PIB” value is given as 6 fold. In data set [8], the “stability (radiochemical purity) of final formulation” value is reported as “did not significantly change”. The “log Poct/PBS” value in data set [9] is reported as 2.46 ± 0.06.

As for `CNc1ccc(/C=C/c2ccc(OCCOCCOCCF)cc2)cc1` [[^18F]Florbetaben, BAY94-9172], the Kd in data set [1] (AD brain homogenates ref 60) was 16 nM. Further, the log partition coefficient (Log P) in data set [10] was 2.41 [65].

Take `CNc1ccc(-c2nc3ccc(O)cc3s2)cc1F` [[^18F]Flutemetamol, GE-067]: the equilibrium dissociation constant (Kd) in [1] (AD brain homogenates ref 59) was 6.7 nM. Besides, in data set [10], the “Log P” value was 1.7 [64].

The record behind these values is PMC6463402 (Current Radiopharmaceuticals, 2019).
